Data set [1] deals with HeLa. Put plainly: Antiviral activity was measured against Coxsackie virus B4 in HeLa cells. Format: functional. Particulars: Homo sapiens. The gist of the method: (§1)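 Inhibition of virus-induced cytopathogenicity in cell culture. Compounds were dissolved in growth medium at 100, 10 or 1 μg/mL or less.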
The test system of data set [2] is HeLa. Kind of data set: Antiviral activity was measured against vesicular stomatitis virus in HeLa cells. The class given is functional. Particulars: Homo sapiens. The gist of the method:
as §1

In data set [3] the test system is HeLa. Kind of data set: Concentration required for microscopically detectable alteration of the normal cell morphology in HeLa cells. Format: functional. To be noted: Homo sapiens. The gist of the method:
(§2)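 Host-cell morphology inspected microscopically for detectable alteration, with compounds in growth medium at up to 200 or 400 μg/mL.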

The nature of data set [4]: Antiviral activity was measured against vesicular stomatitis virus in rabbit kidney cells. Particulars: Oryctolagus cuniculus. The class given is functional. In a few lines: as §1
The nature of data set [5]: Antiviral activity was measured against vaccinia virus in rabbit kidney cells. The class given is functional. To be noted: Oryctolagus cuniculus. The gist of the method:
as §1

Data set [6] can be described thus: Concentration required for microscopically detectable alteration of the normal cell morphology in PRK cells. Format: functional. Particulars: Oryctolagus cuniculus. In a few lines:
as §2

Data set [7] in a line: Antiviral activity was measured against Herpes simplex virus (HSV-1 KOS) in rabbit kidney cells. Format: functional. Particulars: Oryctolagus cuniculus. The gist of the method:
as §1

Data set [8] in a line: Antiviral activity was measured against Herpes simplex virus (HSV-2 G) in rabbit kidney cells. The class given is functional. Particulars: Oryctolagus cuniculus. The gist of the method: (§3)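 Inhibition of virus-induced cytopathogenicity scored in cell culture monolayers. Test compounds dissolved in growth medium at 100, 10, or 1 μg/mL or less.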
Data set [9] deals with Vero. Put plainly: Antiviral activity was measured against Coxsackie virus B4 in african green monkey kidney (Vero B) cells. Format: functional. Particulars: Chlorocebus sabaeus. In a few lines:
as §3

Data set [10] relates to Vero. Put plainly: Antiviral activity was measured against Parainfluenza virus-3 in african green monkey kidney (Vero B) cells. Format: functional. Particulars: Chlorocebus sabaeus. In a few lines:
as §3

Data set [11] relates to Vero. Put plainly: Antiviral activity was measured against Reo virus-1 in african green monkey kidney (Vero B) cells. Format: functional. To be noted: Chlorocebus sabaeus. In a few lines:
as §3

Data set [12] has as its system Vero. Put plainly: Antiviral activity was measured against forest virus in african green monkey kidney (Vero B) cells. The class given is functional. Particulars: Chlorocebus sabaeus. The gist of the method:
as §3

In data set [13] the test system is Vero. Kind of data set: Antiviral activity was measured against Sindbis virus in african green monkey kidney (Vero B) cells. The class given is functional. To be noted: Chlorocebus sabaeus. The gist of the method: as §3
For data set [14], the system named is WI-38. Put plainly: Concentration required for microscopically detectable alteration of the normal cell morphology in Wi-38 cells. Format: functional. To be noted: Homo sapiens. The gist of the method: as §2
Data set [15] has as its system WI-38. Put plainly: Antiviral activity was measured against Rhino virus-1A in human diploid (WI-38) cells. The class given is functional. The gist of the method: as §3
For data set [16], the system named is WI-38. Kind of data set: Antiviral activity was measured against Rhino virus-9 in human diploid (WI-38) cells. Format: functional. In a few lines:
as §3

Data set [17] deals with Vero. Put plainly: Concentration required for microscopically detectable alteration of the normal cell morphology in Vero B cells. The class given is functional. To be noted: Chlorocebus sabaeus. In a few lines:
as §2

In data set [18] the test system is Mus musculus. Kind of data set: Efficacy expressed as number of surviving mice infected with herpetic encephalitis at dose of 0 mg/kg. The class given is functional.
In data set [19] the test system is Mus musculus. Put plainly: Toxicity of compound against mice was determined at a concentration of 100 mg/kg. The class given is organism-based. Further details: dose 100 mg/kg. Particulars: in vivo. In a few lines: (§4)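 Swiss mice (20-24 g) received a single intraperitoneal dose of 100-2,000 mg/kg. Compound was suspended in distilled water containing 0.2 g Tween 80 and 0.2 g (carboxymethyl)cellulose per 100 mL. Mice were followed for 14 days for acute toxicity.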

For data set [20], the system named is Mus musculus. Kind of data set: Toxicity of compound against mice was determined at a concentration of 1200 mg/kg. To be noted: in vivo. Further details: dose 1200 mg/kg. Format: organism-based. The gist of the method: as §4
Data set [21] relates to Mus musculus. Kind of data set: Toxicity of compound against mice was determined at a concentration of 2000 mg/kg. Format: organism-based. Further details: dose 2000 mg/kg. Particulars: in vivo. In a few lines:
as §4

Data set [22] has as its system Mus musculus. Put plainly: Toxicity of compound against mice was determined at a concentration of 250 mg/kg. Further details: dose 250 mg/kg. Particulars: in vivo. The class given is organism-based. The gist of the method: as §4
The subject of data set [23] is Mus musculus. Kind of data set: Toxicity of compound against mice was determined at a concentration of 750 mg/kg. Format: organism-based. Further details: dose 750 mg/kg. Particulars: in vivo. In a few lines: as §4
A short description of data set [24]: Antiviral activity was measured against Vaccinia virus in rabbit kidney cells. Format: functional. To be noted: Oryctolagus cuniculus. The gist of the method:
as §1

Each structure is given as a SMILES string. Where only a bound is given, the exact number is not on record here.

For `Nc1ncnc2c1ncn2C[C@H](O)CO` [(S)-DHPA], the MCC is greater than 400 µg/mL in data set [1]; 70 µg/mL in [2]; greater than 400 µg/mL in data set [3]; 20 µg/mL in data set [4]; 20 µg/mL in data set [5]; greater than 400 µg/mL in data set [6]. For the same compound, the MCC is greater than 400 µg/mL in data set [7]; greater than 400 µg/mL in data set [8]; 100 µg/mL in data set [9]; greater than 400 µg/mL in data set [10]; 100 µg/mL in [11]; greater than 400 µg/mL in [12]. The MCC in [13] is greater than 400 µg/mL; in [14], greater than 400 µg/mL; in data set [15], 150 µg/mL; in data set [16], greater than 400 µg/mL; in [17] it was greater than 400 µg/mL.

Regarding `Nc1nc2c(ncn2COCCO)c(=O)[nH]1` [ACYCLOVIR], the Efficacy in data set [18] is 0 mg/kg. In addition, the “No. of dead mice” value turned out to be 0 in [19]; 7 in data set [20]; 7 in data set [21]; 0 in [22]; 1 in data set [23].

On to `Nc1nc(S)c2ncn(C3O[C@H](CO)[C@H](O)[C@H]3O)c2n1` (some centres undefined), for which the MCC in data set [1] was greater than 200 µg/mL; in data set [3], no less than 200 µg/mL; in data set [6], greater than 400 µg/mL; in data set [7], greater than 400 µg/mL; in data set [8], greater than 400 µg/mL; in data set [9], greater than 200 µg/mL. The MCC in data set [10] was greater than 200 µg/mL; in [11], greater than 200 µg/mL; in data set [12], greater than 200 µg/mL; in data set [13] it was greater than 200 µg/mL; in data set [14] it was no less than 400 µg/mL; in [15], greater than 200 µg/mL. For the same compound, the MCC in [16] was greater than 200 µg/mL; in data set [17], no less than 200 µg/mL.

Take `O=c1ccn(C2O[C@H](CO)[C@H](O)[C@H]2O)c(=O)[nH]1` (some centres undefined): the MCC in data set [1] was greater than 400 µg/mL; in data set [3] it was greater than 400 µg/mL; in data set [4] it was greater than 200 µg/mL; in [6] it was greater than 400 µg/mL; in [7] it was 300 µg/mL; in data set [8], 300 µg/mL. Moreover, the MCC in data set [24] is 150 µg/mL; in data set [9], greater than 400 µg/mL; in data set [10], greater than 400 µg/mL; in [11], greater than 400 µg/mL; in data set [12], greater than 400 µg/mL; in [13] it was greater than 400 µg/mL. The MCC in data set [14], in data set [15], in data set [16] and in data set [17] was greater than 400 µg/mL each time.

Take `Nc1ncnc2c1ncn2C1O[C@H](CO)[C@H](O)[C@H]1O` (some centres undefined): the MCC in data set [1], in [3], in data set [6], in [7], in data set [8] and in data set [9] was greater than 400 µg/mL in each case. Further, the MCC in data set [10], in data set [11], in data set [12], in data set [13], in [14] and in data set [15] was greater than 400 µg/mL throughout. Also, the MCC was greater than 40 µg/mL in [16] and greater than 400 µg/mL in data set [17].

Regarding `Nc1nccc2c1ncn2[C@@H]1C[C@H](CO)[C@@H](O)[C@H]1O` [3-DEAZAARISTEROMYCIN A], the MCC in data set [1] is greater than 400 µg/mL; in data set [2], 2 µg/mL; in [3], no less than 400 µg/mL; in data set [4], 0.7 µg/mL; in data set [5] it was 2 µg/mL; in data set [6], greater than 400 µg/mL. For the same compound, the MCC in data set [7] is greater than 400 µg/mL; in data set [8], greater than 400 µg/mL; in data set [9] it was 0.7 µg/mL; in data set [10] it was 0.2 µg/mL; in data set [11], 2 µg/mL; in data set [12], greater than 400 µg/mL. Besides, the MCC in data set [13] was greater than 400 µg/mL; in data set [14], greater than 400 µg/mL; in data set [15], greater than 400 µg/mL; in data set [16] it was greater than 400 µg/mL; in [17] it was no less than 400 µg/mL.

These data come from ChEMBL document CHEMBL1123394, “Systematic synthesis and biological evaluation of alpha- and beta-D-xylofuranosyl nucleosides of the five naturally occurring bases in nucleic acids and related analogues” (J Med Chem, 1986).
